Calls of active or inactive are those of the source. The calls are words filed in the database; no cut-off is given here.
Experiments:
[1] = target: T1, Prostaglandin G/H synthase 1 (Ovis aries, UniProt P05979); assay: Inhibition of ovine COX-1 using arachidonic acid as substrate measured every 60 sec for 10 mins by fluorescence based assay
T1 sequence (P05979 whole entry): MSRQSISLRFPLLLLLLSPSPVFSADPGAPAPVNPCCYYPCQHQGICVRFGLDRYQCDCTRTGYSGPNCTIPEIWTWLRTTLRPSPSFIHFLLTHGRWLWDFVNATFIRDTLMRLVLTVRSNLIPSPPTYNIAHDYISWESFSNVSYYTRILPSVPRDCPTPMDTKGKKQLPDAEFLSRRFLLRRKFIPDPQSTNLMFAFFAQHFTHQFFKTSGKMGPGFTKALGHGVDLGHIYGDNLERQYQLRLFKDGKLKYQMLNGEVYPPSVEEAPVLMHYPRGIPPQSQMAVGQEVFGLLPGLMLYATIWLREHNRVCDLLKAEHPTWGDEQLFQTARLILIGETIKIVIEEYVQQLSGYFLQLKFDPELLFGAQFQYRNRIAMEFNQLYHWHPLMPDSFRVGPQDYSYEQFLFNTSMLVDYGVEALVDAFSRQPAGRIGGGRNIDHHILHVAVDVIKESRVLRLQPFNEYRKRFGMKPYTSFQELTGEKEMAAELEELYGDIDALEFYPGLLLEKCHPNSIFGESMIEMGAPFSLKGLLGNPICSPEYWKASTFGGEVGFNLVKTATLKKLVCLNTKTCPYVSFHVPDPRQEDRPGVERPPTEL

[2] = target: T2, L-lactate dehydrogenase A chain (Homo sapiens, UniProt P00338); assay: Non-competitive inhibition of human recombinant LDHA assessed as decrease in Vmax with no effect on Km using pyruvate as substrate upto 20 uM
Homo sapiens = species: Homo sapiens; assay: Ratio of Ki for Non-competitive inhibition of human recombinant LDHB to Ki for non-competitive inhibition of human recombinant LDHA
[3] = target: T3, 2-Hydroxyacid oxidase 1 (Homo sapiens) (UniProt Q9UJM8); assay: Reversible inhibition of N-terminal His-tagged human recombinant glycolate oxidase expressed in Escherichia coli BL21 (DE3) cells assessed as enzyme recovery using glycolate as substrate at 100 times of IC50 concentration preincubated for 30 mins followed by substrate addition and measured every 60 sec for 15 mins by jump-dilution based Amplex red and horseradish peroxidase fluorescence assay; settings: time 45.0 min
T3 sequence (whole entry): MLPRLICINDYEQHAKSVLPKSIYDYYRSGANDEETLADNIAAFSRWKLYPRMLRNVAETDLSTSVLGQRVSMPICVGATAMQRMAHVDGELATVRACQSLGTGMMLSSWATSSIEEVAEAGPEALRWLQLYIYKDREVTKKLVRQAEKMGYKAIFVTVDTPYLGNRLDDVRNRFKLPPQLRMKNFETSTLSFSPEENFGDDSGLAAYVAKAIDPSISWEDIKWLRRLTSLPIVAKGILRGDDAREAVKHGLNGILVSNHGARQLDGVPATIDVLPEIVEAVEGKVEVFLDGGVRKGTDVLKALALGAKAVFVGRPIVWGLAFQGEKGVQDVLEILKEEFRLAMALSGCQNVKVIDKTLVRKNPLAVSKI

Hepatocyte [4] = assay: Cytotoxicity against hyperoxaluric-primary hepatocyte isolated from Grhpr-knockdown PH2 C57BL/6 mouse assessed as cell death at 10 uM by MTS assay; assay type: toxicity, cell-based; settings: hepatocytes, Grhpr-knockdown PH2 (primary hyperoxaluria type 2)
Summary of the method: (§1)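 Primary hepatocytes from Agxt1-/- (PH1, 5 mM glycolate), Grhpr-/- (PH2, 10 mM glycolate) or Hoga1-/- (PH3, 10 mM hydroxyproline) mice, incubated with inhibitor at 10 μM; viability followed through the oxalate assay by MTS tetrazolium method.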

2-Hydroxyacid oxidase 1 [5] = target: T4, 2-Hydroxyacid oxidase 1 (Homo sapiens, UniProt Q9UJM8); assay: Non-competitive mixed inhibition of N-terminal His-tagged human recombinant glycolate oxidase expressed in Escherichia coli BL21 (DE3) cells assessed as inhibition constant using varying concentration of glycolate as substrate measured every 60 sec for 15 mins by Amplex red and horseradish peroxidase based fluorescence assay
T4 sequence (Q9UJM8 whole entry): T3 sequence (whole entry)

[6] = target: T2, L-lactate dehydrogenase A chain; assay: Non-competitive inhibition of human recombinant LDHA assessed as inhibition constant using varying concentration of pyruvate as substrate preincubated for 10 mins followed by substrate addition and measured every 60 sec for 10 mins in the presence of NADH by fluorescence assay
Hepatocyte [7] = assay: Inhibition of GO/LDHA in hyperoxaluric-primary hepatocyte isolated from Grhpr-knockdown PH2 C57BL/6 mouse assessed as relative oxalate output at 10 uM measured at 48 hrs in the presence of glycolate relative to control; assay type: cell-based
Summary of the method: (§2)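 Grhpr-/- mouse primary hepatocytes cultured with 10 mM glycolate, inhibitor at 10 μM; extracellular oxalate determined colorimetrically at 24 and 48 h post-treatment, expressed relative to untreated medium (RO); negative RO means below detection limit; three/four replicates, mean ± SD.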

Hepatocyte [8] = assay: Inhibition of GO/LDHA in hyperoxaluric-primary hepatocyte isolated from Hoga1-knockdown PH3 C57BL/6 mouse assessed as relative oxalate output at 10 uM measured at 48 hrs in the presence of hydroxyproline relative to control; assay type: cell-based
Summary of the method: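 Hoga1-/- mouse primary hepatocytes challenged with 10 mM hydroxyproline, inhibitor 10 μM; extracellular oxalate measured by colorimetric kit 24 and 48 h after dosing, given as ratio to oxalate without inhibitor; negative values are below detection limit; mean of three/four replicates ± SD.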

Hepatocyte [9] = assay: Cytotoxicity against hyperoxaluric-primary hepatocyte isolated from Agxt1-knockdown PH1 C57BL/6 mouse assessed as cell death at 10 uM by MTS assay; assay type: toxicity, cell-based; settings: hepatocytes, Agxt1-knockdown PH1, 10 µM; summary of the method: as §1
[10] = target: T3, 2-Hydroxyacid oxidase 1 (Homo sapiens); assay: Non-competitive mixed inhibition of N-terminal His-tagged human recombinant glycolate oxidase expressed in Escherichia coli BL21 (DE3) cells assessed as decrease in Vmax with increase in apparent Km using glycolate as substrate upto 60 microM
2-Hydroxyacid oxidase 1 [11] = target: T5, 2-Hydroxyacid oxidase 1 (Mus musculus, UniProt Q9WU19); assay: Inhibition of N-terminal His-tagged mouse recombinant glycolate oxidase expressed in Escherichia coli BL21 (DE3) cells using glycolate as substrate preincubated for 10 mins followed by substrate addition and measured after 10 mins by Amplex red and horseradish peroxidase based fluorescence assay
T5 sequence (Q9WU19 whole entry): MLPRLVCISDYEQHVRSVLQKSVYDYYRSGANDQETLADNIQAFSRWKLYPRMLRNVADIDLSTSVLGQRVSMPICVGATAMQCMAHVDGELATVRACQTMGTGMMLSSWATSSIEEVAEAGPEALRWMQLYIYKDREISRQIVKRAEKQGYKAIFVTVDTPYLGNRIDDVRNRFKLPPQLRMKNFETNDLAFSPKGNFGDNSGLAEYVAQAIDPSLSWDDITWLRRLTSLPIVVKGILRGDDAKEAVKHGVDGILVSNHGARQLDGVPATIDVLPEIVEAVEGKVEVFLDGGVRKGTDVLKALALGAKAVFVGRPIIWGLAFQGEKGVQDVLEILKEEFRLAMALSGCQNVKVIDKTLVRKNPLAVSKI

Hepatocyte [12] = assay: Inhibition of GO/LDHA in hyperoxaluric-primary hepatocyte isolated from Grhpr-knockdown PH2 C57BL/6 mouse assessed as relative oxalate output at 10 uM measured at 24 hrs in the presence of glycolate relative to control; assay type: cell-based; summary of the method: as §2
Hepatocyte [13] = assay: Inhibition of GO/LDHA in hyperoxaluric-primary hepatocyte isolated from Agxt1 knockdown PH1 C57BL/6 mouse assessed as relative oxalate output at 10 uM measured at 48 hrs in the presence of glycolate relative to control; assay type: cell-based
Summary of the method: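 Agxt1-/- mouse primary hepatocytes cultured with 5 mM glycolate, inhibitor at 10 μM; extracellular oxalate measured by colorimetric kit 24 and 48 h after inhibitor addition; relative oxalate = oxalate with inhibitor over oxalate without inhibitor; negative values mean below detection limit; mean of three/four replicates ± SD.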

IC50 [1]: 24000 nM | inhibition [2]: Active | Ratio (Homo sapiens): 8 | inhibition [3]: Active | Ki (2-Hydroxyacid oxidase 1 [5]): 2300 nM | Ki [6]: 90 nM | inhibition [10]: Active | IC50 (2-Hydroxyacid oxidase 1 [11]): 1800 nM
SMILES: N.N.O=C(O)c1cc(-c2ccc(CN(Cc3ccccc3)Cc3ccc(-c4ccc(O)c(C(=O)O)c4)o3)o2)ccc1O
Activity (Hepatocyte [4]): Non-Toxic | fold change (FC) (Hepatocyte [7]): 0.76 | fold change (FC) (Hepatocyte [8]): 0.47 | Activity (Hepatocyte [9]): Non-Toxic | fold change (FC) (Hepatocyte [12]): 0.59 | fold change (FC) (Hepatocyte [13]): 0.76

Reference: ChEMBL document CHEMBL5120856, “New salicylic acid derivatives, double inhibitors of glycolate oxidase and lactate dehydrogenase, as effective agents decreasing oxalate production” (Eur J Med Chem, 2022)
